Screening results deposited in PubChem BioAssay by several laboratories.
MT stabilize HCS: microtubule stabilizers in HeLa cells, primary screen, imaging, high-content imaging | HeLa tubulin immunostaining HCS, 24 h; share of cells brighter than vehicle mean+2SD | % tubulin-high responders, % at 10 µM | 200,000 tested, 0.83% active;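 active = plate Z-score above 3 for both tubulin-high and condensed-nucleus cell shares, with cell loss under 80%, at 10 µM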;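 note: anti alpha tubulin signal scored within the nucleus-defined area of each cell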
Ba/F3 V617F tox: reduced viability of JAK2V617F-dependent Ba/F3 cells, primary screen, JAK2V617F inhibitor project, cell-based, Ba/F3 EpoR-JAK2V617F, luminescence; 220,000 tested, 1.1% active; inhibition, % at 5.6 µM; ATP luminescence;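 active = inhibition above the campaign mean plus 3 SD over all tested compounds, cut at about 24% in these data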;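 note: cytokine-independent growth of Ba/F3 cells driven by EpoR plus mutant JAK2; 0% = DMSO-treated cells and 100% = JAK inhibitor I control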
IEC-6 cytotox: cytotoxicity in IEC-6 intestinal epithelial cells, primary screen, cytotoxicity control for KLF5 inhibitor project, cell-based, luminescence; IEC-6 cytotoxicity, luminescence viability; inhibition, % at 5 µM; 290,000 tested, 0.78% active; AID 1825, 2009; in the data active = inhibition above about 22%;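 note: 0% = plate median of test compound wells and 100% = cytotoxic reference compound wells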
BaF3 parental: parental Ba/F3 cell viability inhibition, counter-screen for JAK2V617F inhibitor project, murine pro-B, CellTiter-Glo luminescence; CellTiter-Glo ATP luminescence; inhibition, % at 5.6 µM; 220,000 tested, 1.1% active; AID 1486, 2009;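 active = inhibition above a per-campaign cutoff, the mean inhibition of all tested compounds plus 3 SD, cut at about 27% in these data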;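 note: 0% = DMSO wells and 100% = JAK Inhibitor I control wells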
b-catenin transl: modulators of beta-catenin nuclear translocation, primary screen, imaging, HeLa cells, immunofluorescence, high-content; nuclear translocation activity, % at 5 µM; 190,000 tested, 0.3% active;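 active = nuclear translocation activity above 50% at 5 µM, with a well cell count of 50 or more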;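 note: per-cell ratio of nuclear to cytoplasmic median beta-catenin stain intensity; plate controls were DMSO negative control for no effect and GSK-3 inhibitor IX positive control for full effect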
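Technique: fluorescence imaging of beta-catenin antibody stain plus DAPI / Material: human HeLa cell line / Incubation: compound treatment 24 h, 37°C, 5% CO2 / Read-out basis: % activation of per-cell nuclear versus cytoplasmic median beta-catenin signal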
APP transl inh: inhibitors of APP translation via 5'UTR reporter, primary screen, APP 5'UTR luciferase, SH-SY5Y cells. SH-SY5Y APP 5'UTR-luciferase reporter, luminescence. inhibition, % at 2 µM. 190,000 tested, 0.82% active;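 active = inhibition above a set limit, derived from the sample mean plus 3 SD, cut at about 45% in these data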
* hit, by the source's call; ? = inconclusive; . = no result shown. Most compounds without a hit are left out; they make up all but 2.2% or so of the library.

SMILES	MT stabilize HCS	Ba/F3 V617F tox	IEC-6 cytotox	BaF3 parental	b-catenin transl	APP transl inh
Cc1ccc(S(=O)(=O)NCc2ccncc2)cc1	1.6	36.8*	7.8	47.3*	.	11.4
O=C1NC(=O)C(CC(=O)N(Cc2cccs2)C2(C(=O)NC3CCCCC3)CCCCC2)N1 (centres undefined)	3.4	4.6	0.2	88.3*	-3.0	4.9
COc1ccc(/C=N/NC(=O)c2cc(=O)[nH]c3ccccc23)cc1OC	3.1	3.1	1.7	38.7*	0.6	0.7
C/C(=N\N=C1\NC(=O)C(Cc2ccccc2)S1)c1ccccc1 (centres undefined)	3.7	0.2	1.8	5.9	1.5	4.1
CCOC(=O)CC(NC(=O)c1cc2cccc(OC)c2oc1=O)c1ccc(OC)cc1 (centres undefined)	.	.	3.8	.	.	.
CNC(=S)N(Cc1cc2ccc(OC)cc2[nH]c1=O)CC1CCCO1 (centres undefined)	2.8	-0.1	-1.9	11.0	-0.6	-2.0
Clc1cccc(Cl)c1CSc1nnc([C@@H]2CCCN2)o1	.	-2.6	-0.8	-1.7	-0.4	.
Cc1cccc(NC(=O)C2(c3cccs3)CCOCC2)c1	4.3	0.0	-4.0	4.0	1.5	15.7
Cc1cc(C)c2c(CCl)cc(=O)oc2c1	.	-4.0	-7.3	-7.9	-0.7	94.2*
O=c1[nH]c(CN2CCN(c3ccc(O)cc3)CC2)nc2scc(-c3ccc(Cl)cc3)c12	21.3*	3.5	20.4	8.8	6.7	61.5*
NNC(=O)c1oc2ccccc2c1-n1cccc1	3.4	5.6	8.2	9.1	-1.1	61.9*
COc1cc(C(=O)N2CCN(c3cc(Cl)ccc3Cl)CC2)cc(OC)c1OC	9.5	64.5*	60.9*	62.6*	19.4	-2.2
COc1cccc2c1C(=O)c1c(O)c3c(c(O)c1C2=O)C[C@@](O)(C(C)=O)C[C@@H]3O[C@H]1C[C@H](N)[C@H](O)[C@H](C)O1	77.4	101.8*	90.6*	101.0*	?	95.6*
CC(C)c1ccc(NC(=O)c2ccccc2NC(=O)C2CCCCC2C(=O)O)cc1 (centres undefined)	.	.	4.7	.	.	.
COc1ccc(-n2nnnc2/C=C\Nc2ccccc2C(=O)c2ccccc2)cc1	21.0*	4.8	0.8	8.5	61.6*	38.4
COc1ccc(C2(O)CN(c3ccc(C)cc3)C3=[N+]2CCCC3)cc1 (centres undefined)	1.8	16.6	-4.1	33.8*	0.3	2.1
Cc1nc2ccc(NC(=O)c3cc(S(=O)(=O)N(C)c4ccccc4)ccc3Cl)cc2s1	2.0	43.4*	3.9	48.8*	-0.9	11.2
CCOc1ccc(CCNC(=O)C2CSC3(C)CCC(=O)N23)cc1OCC (centres undefined)	.	.	-10.4	.	.	.
O=C(O)c1ccccc1C(=O)N1CCN(c2cccc(Cl)c2)CC1	4.0	3.3	0.9	6.4	-0.6	-4.1
CN1CCN(S(=O)(=O)c2ccc3[nH]c(=O)oc3c2)CC1	3.3	-2.4	-10.9	3.0	-1.1	11.3
N#C/C(=C\c1ccc(Cl)c([N+](=O)[O-])c1)c1ccccn1	66.2	-0.7	-2.1	3.3	80.1*	-42.5
Cc1ccc(-c2cn(-c3ccc(SC(F)F)cc3)c3[n+]2CCC3)cc1	2.2	66.6*	3.4	66.0*	2.4	-8.7
COc1ccc(CNC(=O)CCS(=O)(=O)c2cc3c(cc2Cl)NC(=O)CO3)cc1	.	.	-6.6	.	.	.
CC(=O)NC(CC(=O)NNC(=O)c1cc2ccccc2cc1O)c1ccccc1 (centres undefined)	.	.	2.3	.	.	.
CCCC(=O)OCCNc1cc(Sc2nccn2C)c2nonc2c1[N+](=O)[O-]	3.1	-1.5	0.0	3.4	3.9	74.8*
Cc1ccc(-c2nnn(CCOc3cccc(Br)c3)n2)cc1	4.8	0.8	5.5	5.0	2.4	-5.1
O=C(Nc1ccccc1Br)c1ccccc1-c1ccccc1	15.2*	0.6	18.0	6.3	57.9*	8.2
CC1CC(C)CN(S(=O)(=O)c2ccc(C(=O)NCCCn3ccnc3)cc2)C1 (centres undefined)	4.7	6.3	3.9	4.3	-1.0	72.6*
O=C(NCc1ccccc1)c1cnc(Cl)c(Cl)c1	.	.	4.0	.	.	.
CCc1c(C)nc2ncnn2c1NCCc1ccc(OC)c(OC)c1	3.3	-1.3	0.6	7.4	-1.6	7.8
